Data from ChEMBL document CHEMBL5715938, “The protein kinase Cbeta-selective inhibitor, Enzastaurin (LY317615.HCl), suppresses signaling through the AKT pathway, induces apoptosis, and suppresses growth of human colon cancer and glioblastoma xenografts” (Cancer Res, 2005).
Active and inactive are the calls of the source. The rule behind the calls is not given here.

Tests used:
HOP-62 = assay: Antiproliferative activity against human HOP-62 cells assessed as reduction in cell growth upto 10 uM measured after 6 days by propidium iodide staining based analysis; assay type: functional; conditions: time 6.0 day
Method in brief: (§1)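 ATCC-sourced lines grown without antibiotics; 1,000 cells/well in 1% FBS medium, refed ±drug on days 1 and 4 over a 6-day course. On day 7, propidium iodide (10 μg/mL in D-PBS) read after 30 min for nonviable cells, plate frozen at -80°C 2 h, thawed and reread; proliferative index = postfreeze minus prefreeze signal.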

HCT-116 [1] = assay: Antiproliferative activity against human HCT-116 cells assessed as reduction in cell growth upto 10 uM measured after 6 days by propidium iodide staining based analysis; assay type: functional; conditions: time 6.0 day; method in brief: as §1
[2] = biological target: Inhibitor of nuclear factor kappa-B kinase subunit beta (Homo sapiens) (UniProt O14920); assay: Inhibition of IKKbeta (unknown origin) at 1 micromol/L relative to control; conditions: dose 1.0 µmol/L
Chain of Inhibitor of nuclear factor kappa-B kinase subunit beta (Homo sapiens) (O14920 whole entry): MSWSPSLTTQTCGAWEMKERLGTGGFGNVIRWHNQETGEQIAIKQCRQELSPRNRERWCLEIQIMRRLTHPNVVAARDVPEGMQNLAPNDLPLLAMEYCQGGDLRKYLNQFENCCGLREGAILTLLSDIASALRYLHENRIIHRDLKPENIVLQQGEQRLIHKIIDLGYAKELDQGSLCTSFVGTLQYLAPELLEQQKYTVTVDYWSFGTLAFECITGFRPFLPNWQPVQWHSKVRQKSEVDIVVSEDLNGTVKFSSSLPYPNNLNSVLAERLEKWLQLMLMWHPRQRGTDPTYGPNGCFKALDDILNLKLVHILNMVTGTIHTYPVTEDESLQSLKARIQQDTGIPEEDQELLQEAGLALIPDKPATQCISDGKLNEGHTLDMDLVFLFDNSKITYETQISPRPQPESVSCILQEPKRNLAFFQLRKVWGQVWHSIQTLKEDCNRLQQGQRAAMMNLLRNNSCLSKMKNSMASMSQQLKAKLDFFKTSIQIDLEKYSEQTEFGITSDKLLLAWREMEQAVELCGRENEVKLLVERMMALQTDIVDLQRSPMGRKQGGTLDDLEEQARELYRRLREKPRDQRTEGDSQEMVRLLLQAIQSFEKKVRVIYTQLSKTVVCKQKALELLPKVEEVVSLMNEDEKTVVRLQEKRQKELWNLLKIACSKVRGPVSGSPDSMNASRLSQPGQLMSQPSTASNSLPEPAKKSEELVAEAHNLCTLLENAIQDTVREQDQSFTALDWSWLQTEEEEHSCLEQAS
Method in brief: (§2)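 Upstate Kinase Profiler panel at 1 μmol/L drug, run per provider; data expressed as percent of kinase activity without drug.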

SK-OV-3 = assay: Antiproliferative activity against human SK-OV-3 cells assessed as reduction in cell growth upto 10 uM measured after 6 days by propidium iodide staining based analysis; assay type: functional; conditions: time 6.0 day; method in brief: as §1
[3] = biological target: Serine/threonine-protein kinase AKT (Homo sapiens) (UniProt P31751+Q9Y243+P31749); assay: Inhibition of AKT phosphorylation at Thr308 residue in human HCT-116 cells at 1 micromol/L upto 4 hrs by Western blotting analysis; assay type: cell-based; conditions: dose 1.0 µmol/L
Chain of Serine/threonine-protein kinase AKT (Homo sapiens) (P31749 whole entry, looked up): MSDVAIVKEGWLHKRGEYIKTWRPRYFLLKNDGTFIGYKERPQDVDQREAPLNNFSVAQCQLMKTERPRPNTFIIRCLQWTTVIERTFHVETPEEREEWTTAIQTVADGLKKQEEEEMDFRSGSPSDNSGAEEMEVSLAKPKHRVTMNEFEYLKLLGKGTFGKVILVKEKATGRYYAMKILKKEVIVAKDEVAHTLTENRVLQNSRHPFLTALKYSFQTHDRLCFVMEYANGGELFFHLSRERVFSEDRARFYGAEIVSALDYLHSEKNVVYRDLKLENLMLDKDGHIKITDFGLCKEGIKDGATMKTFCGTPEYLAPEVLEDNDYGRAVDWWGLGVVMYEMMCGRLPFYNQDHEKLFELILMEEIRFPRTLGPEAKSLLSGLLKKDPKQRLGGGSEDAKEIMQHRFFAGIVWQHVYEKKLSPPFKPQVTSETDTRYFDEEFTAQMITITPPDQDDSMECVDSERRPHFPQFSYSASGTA
Chain of Serine/threonine-protein kinase AKT (Homo sapiens) (P31751 whole entry, looked up): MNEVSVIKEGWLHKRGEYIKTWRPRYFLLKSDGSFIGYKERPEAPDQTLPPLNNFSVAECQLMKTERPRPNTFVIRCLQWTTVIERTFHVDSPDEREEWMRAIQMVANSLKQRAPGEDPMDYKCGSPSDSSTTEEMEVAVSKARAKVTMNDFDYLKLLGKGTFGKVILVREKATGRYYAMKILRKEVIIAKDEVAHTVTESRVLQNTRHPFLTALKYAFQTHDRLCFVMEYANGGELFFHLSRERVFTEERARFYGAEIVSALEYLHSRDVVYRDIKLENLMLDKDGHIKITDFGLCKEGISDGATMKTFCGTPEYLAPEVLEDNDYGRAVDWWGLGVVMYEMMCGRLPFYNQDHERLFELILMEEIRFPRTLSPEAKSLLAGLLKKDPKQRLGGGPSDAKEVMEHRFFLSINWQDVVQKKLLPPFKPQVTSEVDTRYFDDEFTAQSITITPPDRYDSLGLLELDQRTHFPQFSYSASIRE
Chain of Serine/threonine-protein kinase AKT (Homo sapiens) (Q9Y243 whole entry, looked up): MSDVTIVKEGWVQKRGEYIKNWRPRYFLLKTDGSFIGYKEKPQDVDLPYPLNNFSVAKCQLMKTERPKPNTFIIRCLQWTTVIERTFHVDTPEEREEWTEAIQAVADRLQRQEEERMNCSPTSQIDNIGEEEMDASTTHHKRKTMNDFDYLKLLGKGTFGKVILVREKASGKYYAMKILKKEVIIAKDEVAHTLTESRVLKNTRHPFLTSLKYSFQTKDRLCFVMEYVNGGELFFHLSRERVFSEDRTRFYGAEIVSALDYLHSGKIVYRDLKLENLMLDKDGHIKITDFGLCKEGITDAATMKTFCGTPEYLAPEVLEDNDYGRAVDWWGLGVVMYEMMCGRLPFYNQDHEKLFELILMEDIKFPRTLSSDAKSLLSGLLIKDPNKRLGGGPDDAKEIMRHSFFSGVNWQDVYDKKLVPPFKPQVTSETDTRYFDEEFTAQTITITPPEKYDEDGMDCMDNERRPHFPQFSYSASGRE
Method in brief: (§3)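 Cultured tumor cells treated with 1 μmol/L drug; lysates in cell extraction buffer with protease inhibitors, western blotted with phospho-specific antibodies (pGSK3β Ser9, pAKT Thr308, phospho-ERK) alongside total GSK3β/AKT.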

[4] = biological target: Protein kinase C alpha type (Homo sapiens) (UniProt P17252); assay: Inhibition of PKCalpha (unknown origin) at 1 micromol/L relative to control; conditions: dose 1.0 µmol/L
Method in brief: (§4)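 Commercial kinase profiler panel run to the provider's protocol, with the compound tested at 1 µmol/L. Activity is expressed as percent of kinase activity without compound.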

[5] = biological target: Dual specificity mitogen-activated protein kinase kinase 6 (Homo sapiens) (UniProt P52564); assay: Inhibition of MKK6 (unknown origin) at 1 micromol/L relative to control; conditions: dose 1.0 µmol/L; method in brief: as §4
Chain of Dual specificity mitogen-activated protein kinase kinase 6 (Homo sapiens) (P52564 whole entry): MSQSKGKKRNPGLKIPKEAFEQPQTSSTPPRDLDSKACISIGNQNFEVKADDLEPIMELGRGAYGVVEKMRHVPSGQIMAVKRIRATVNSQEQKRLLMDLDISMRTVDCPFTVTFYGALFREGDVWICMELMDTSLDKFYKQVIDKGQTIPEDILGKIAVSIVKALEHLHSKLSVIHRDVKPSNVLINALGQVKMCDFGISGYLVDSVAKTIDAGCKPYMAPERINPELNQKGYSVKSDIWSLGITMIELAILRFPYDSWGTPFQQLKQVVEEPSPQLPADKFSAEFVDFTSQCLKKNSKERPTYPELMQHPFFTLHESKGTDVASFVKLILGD

[6] = biological target: Mitogen-activated protein kinase 1 (Homo sapiens) (UniProt P28482); assay: Inhibition of MAPK1 (unknown origin) at 1 micromol/L relative to control; conditions: dose 1.0 µmol/L; method in brief: as §2
Chain of Mitogen-activated protein kinase 1 (Homo sapiens) (P28482 whole entry): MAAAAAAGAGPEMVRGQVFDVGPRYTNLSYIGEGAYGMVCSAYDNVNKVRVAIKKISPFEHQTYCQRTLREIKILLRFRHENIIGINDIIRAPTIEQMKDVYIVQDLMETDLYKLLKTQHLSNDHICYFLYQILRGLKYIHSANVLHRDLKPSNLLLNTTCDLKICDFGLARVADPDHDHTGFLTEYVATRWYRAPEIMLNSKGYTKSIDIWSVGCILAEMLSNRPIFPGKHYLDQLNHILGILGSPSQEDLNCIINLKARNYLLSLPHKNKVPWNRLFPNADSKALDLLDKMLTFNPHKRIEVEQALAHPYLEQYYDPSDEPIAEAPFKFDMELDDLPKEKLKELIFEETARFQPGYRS

[7] = biological target: Protein kinase C zeta type (Homo sapiens) (UniProt Q05513); assay: Inhibition of PKCzeta (unknown origin) at 1 micromol/L relative to control; conditions: dose 1.0 µmol/L; method in brief: as §4
BT-549 = assay: Antiproliferative activity against human BT-549 cells assessed as reduction in cell growth upto 10 uM measured after 6 days by propidium iodide staining based analysis; assay type: functional; conditions: time 6.0 day; method in brief: as §1
U-87 MG = assay: Inhibition of ERK in human U-87 MG cells at 1 micromol/L measured upto 4 hrs by Western blotting analysis; assay type: cell-based; conditions: dose 1.0 µmol/L; method in brief: as §3
T47D = assay: Antiproliferative activity against human T47D cells assessed as reduction in cell growth upto 10 uM measured after 6 days by propidium iodide staining based analysis; assay type: functional; conditions: time 6.0 day; method in brief: as §1
[8] = biological target: Fibroblast growth factor receptor 3 (Homo sapiens) (UniProt P22607); assay: Inhibition of FGFR3 (unknown origin) at 1 micromol/L relative to control; conditions: dose 1.0 µmol/L; method in brief: as §2
Chain of Fibroblast growth factor receptor 3 (Homo sapiens) (P22607 23-806 limits assumed): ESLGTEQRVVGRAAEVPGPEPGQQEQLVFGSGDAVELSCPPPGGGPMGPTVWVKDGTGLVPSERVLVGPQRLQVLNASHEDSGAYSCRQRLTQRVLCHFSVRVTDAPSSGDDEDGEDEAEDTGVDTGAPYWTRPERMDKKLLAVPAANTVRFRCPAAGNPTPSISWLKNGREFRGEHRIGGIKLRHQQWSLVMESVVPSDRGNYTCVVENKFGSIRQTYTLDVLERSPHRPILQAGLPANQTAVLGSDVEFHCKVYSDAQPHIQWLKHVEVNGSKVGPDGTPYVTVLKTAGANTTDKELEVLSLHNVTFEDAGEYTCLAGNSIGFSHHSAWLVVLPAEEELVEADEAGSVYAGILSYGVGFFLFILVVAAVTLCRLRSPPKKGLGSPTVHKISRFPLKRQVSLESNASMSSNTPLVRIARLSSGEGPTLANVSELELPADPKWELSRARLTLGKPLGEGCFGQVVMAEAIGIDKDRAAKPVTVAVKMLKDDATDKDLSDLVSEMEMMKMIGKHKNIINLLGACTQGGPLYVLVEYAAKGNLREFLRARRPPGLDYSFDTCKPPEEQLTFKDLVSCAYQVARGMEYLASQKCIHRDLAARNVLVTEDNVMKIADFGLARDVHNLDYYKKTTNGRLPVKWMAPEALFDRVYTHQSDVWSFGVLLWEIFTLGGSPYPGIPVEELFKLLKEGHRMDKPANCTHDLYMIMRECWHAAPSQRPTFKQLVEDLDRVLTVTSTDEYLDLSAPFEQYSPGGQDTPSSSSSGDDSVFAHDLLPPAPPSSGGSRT

Hs-578T = assay: Antiproliferative activity against human Hs-578T cells assessed as reduction in cell growth upto 10 uM measured after 6 days by propidium iodide staining based analysis; assay type: functional; conditions: time 6.0 day; method in brief: as §1
[9] = biological target: Mitogen-activated protein kinase 9 (Homo sapiens) (UniProt P45984); assay: Inhibition of JNK2alpha2 (unknown origin) at 1 micromol/L relative to control; conditions: dose 1.0 µmol/L; method in brief: as §2
HCT-116 [10] = assay: Induction of apoptosis in human HCT-116 cells assessed as increase in apoptotic cells in sub-G0-G1 fraction at 0.3 to 4 micromol/L incubated for 72 hrs by TUNEL staining based analysis; assay type: functional, cell-based; conditions: dose 0.3-4 µmol/L
[11] = biological target: Protein kinase C gamma type (Homo sapiens, UniProt P05129); assay: Inhibition of recombinant human PKCgamma using myelin basic protein as substrate incubated for 60 mins in presence of […] and ATP by microbeta scintillation counter analysis
Method in brief: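 Radiometric filter-plate assay with recombinant human PKCγ (128 pmol/L) phosphorylating myelin basic protein (0.25 mg/mL). Buffer: 90 mmol/L HEPES pH 7.5, 5 mmol/L MgCl2, 100 µmol/L CaCl2, phosphatidylserine, diacylglycerol, 0.001% Triton X-100, 4% DMSO, 30 µmol/L ATP plus 32P-ATP. Enzyme added to start; ran 60 min at room temperature; H3PO4 quench; phosphocellulose capture. IC50 from a three-variable logistic fit to a 10-point series, 1–2,000 nmol/L.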

[12] = biological target: Mitogen-activated protein kinase 14 (Homo sapiens) (UniProt Q16539); assay: Inhibition of SAPK2alpha (unknown origin) at 1 micromol/L relative to control; conditions: dose 1.0 µmol/L; method in brief: as §4
OVCAR-5 = assay: Antiproliferative activity against human OVCAR-5 cells assessed as reduction in cell growth upto 10 uM measured after 6 days by propidium iodide staining based analysis; assay type: functional; conditions: time 6.0 day; method in brief: as §1
HCT-116 [13] = assay: Antitumor activity against human HCT-116 cells xenografted in athymic nude mouse assessed as reduction in GSK3beta phosphorylation at serine 9 residue at 75 mg/kg, po administered twice daily measured after 30 mins by ELISA method relative to control; assay type: functional; set-up: scale not given: the % may be the effect or the level left; conditions: 0.5 h
Method in brief: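 HCT116-bearing nude mice, 75 mg/kg by gavage; tumors and PBMCs harvested 0.5, 2, 4, 8 h post-dose, n = 5 per time point. PBMCs from five mice pooled via CPT tube. Lysates assayed by pGSK3β Ser9 immunometric ELISA (tumor 400–600 μg, PBMC 50–100 μg protein/well); percent of vehicle control, Dunnett/ANOVA.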

[14] = biological target: Proto-oncogene tyrosine-protein kinase Src (Homo sapiens) (UniProt P12931); assay: Inhibition of c-SRC (unknown origin) at 1 micromol/L relative to control; conditions: dose 1.0 µmol/L; method in brief: as §4
RXF 393 = assay: Antiproliferative activity against human RXF 393 cells assessed as reduction in cell growth upto 10 uM measured after 6 days by propidium iodide staining based analysis; assay type: functional; conditions: time 6.0 day; method in brief: as §1
NCI-H322M = assay: Antiproliferative activity against human NCI-H322M cells assessed as reduction in cell growth upto 10 uM measured after 6 days by propidium iodide staining based analysis; assay type: functional; conditions: time 6.0 day; method in brief: as §1
[15] = biological target: Glycogen synthase kinase-3 beta (Homo sapiens) (UniProt P49841); conditions: U-87 MG, dose 1.0 µmol/L, time <= 4.0 hrs
Chain of Glycogen synthase kinase-3 beta (Homo sapiens) (P49841 whole entry, looked up): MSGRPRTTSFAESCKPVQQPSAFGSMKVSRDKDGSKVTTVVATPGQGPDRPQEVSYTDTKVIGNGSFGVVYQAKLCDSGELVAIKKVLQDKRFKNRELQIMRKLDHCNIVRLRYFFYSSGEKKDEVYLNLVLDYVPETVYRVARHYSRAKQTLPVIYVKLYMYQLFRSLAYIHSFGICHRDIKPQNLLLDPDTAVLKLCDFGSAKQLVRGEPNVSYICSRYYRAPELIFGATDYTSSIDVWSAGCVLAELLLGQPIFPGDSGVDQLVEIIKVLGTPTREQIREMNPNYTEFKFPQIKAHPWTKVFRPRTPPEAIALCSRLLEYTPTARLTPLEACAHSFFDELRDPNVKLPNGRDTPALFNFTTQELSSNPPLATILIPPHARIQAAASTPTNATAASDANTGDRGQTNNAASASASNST

786-0 = assay: Antiproliferative activity against human 786-0 cells assessed as reduction in cell growth upto 10 uM measured after 6 days by propidium iodide staining based analysis; assay type: functional; conditions: time 6.0 day; method in brief: as §1
A498 = assay: Antiproliferative activity against human A498 cells assessed as reduction in cell growth upto 10 uM measured after 6 days by propidium iodide staining based analysis; assay type: functional; conditions: time 6.0 day; method in brief: as §1
[16] = biological target: Glycogen synthase kinase-3 beta (Homo sapiens) (UniProt P49841); assay: Inhibition of GSK3beta phosphorylation at serine 9 residue in human HCT-116 cells at 1 micromol/L by Western blotting analysis; assay type: cell-based; conditions: dose 1.0 µmol/L, time <= 4.0 hrs, TDE = time-dependent effect; method in brief: as §3

Cl.Cn1cc(C2=C(c3cn(C4CCN(Cc5ccccn5)CC4)c4ccccc34)C(=O)NC2=O)c2ccccc21 [ENZASTAURIN HYDROCHLORIDE]
Activity (HOP-62): inactive
Activity (HCT-116 [1]): Active
% control activity [2]: 116%
Activity (SK-OV-3): inactive
inhibition [3]: Active
% control activity [4]: 23%
% control activity [5]: 99%
% control activity [6]: 114%
% control activity [7]: 47%
Activity (BT-549): inactive
inhibition (U-87 MG): inactive
Activity (T47D): inactive
% control activity [8]: 82%
Activity (Hs-578T): inactive
% control activity [9]: 103%
Activity (HCT-116 [10]): Active
IC50 [11]: 83 nM
% control activity [12]: 101%
Activity (OVCAR-5): inactive
Activity (HCT-116 [13]): 50%
% control activity [14]: 101%
Activity (RXF 393): inactive
Activity (NCI-H322M): inactive
inhibition [15]: Active
Activity (786-0): inactive
Activity (A498): inactive
inhibition [16]: Tde
